Laboratory results: ChEMBL document CHEMBL1146223, “Synthesis, monoamine transporter binding, properties, and functional monoamine uptake activity of 3beta-[4-methylphenyl and 4-chlorophenyl]-2 beta-[5-(substituted phenyl)thiazol-2-yl]tropanes” (J Med Chem, 2007)
pIC50, pKi: −log10 of the molar value.

Tests used:
[1] = biological target: Sodium-dependent dopamine transporter (Rattus norvegicus, UniProt P23977); test: Displacement of [3H]WIN-35428 from DAT in Sprague-Dawley rat brain; assay type: tissue-based
Summary of the method: (§1)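 Male Sprague-Dawley rats (200-250 g); striata, midbrain or frontal cortex tissue used for competition binding. Final radioligand concentrations were 0.5 nM for DAT, 0.2 nM [³H]paroxetine for SERT and 0.5 nM [³H]nisoxetine for NET.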

[2] = biological target: Sodium-dependent serotonin transporter (Rattus norvegicus, UniProt P31652); test: Displacement of [3H]paroxetine from SERT in Sprague-Dawley rat brain; assay type: tissue-based; summary of the method: as §1
[3] = biological target: Norepinephrine transporter (Rattus norvegicus, UniProt Q9WTR4); test: Displacement of [3H]nisoxetine from NET in Sprague-Dawley rat brain; assay type: tissue-based; summary of the method: as §1
[4] = biological target: Sodium-dependent dopamine transporter (Homo sapiens, UniProt Q01959); test: Displacement of [125I]RTI-55 from human DAT expressed in HEK cells after 90 mins; assay type: cell-based, HEK293
Summary of the method: (§2)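 Competition binding on human DAT or SERT stably expressed in HEK293 cells, using the nonselective radioligand [¹²⁵I]RTI-55.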

[5] = biological target: T1, Sodium-dependent serotonin transporter (Homo sapiens, UniProt P31645); test: Displacement of [125I]RTI-55 from human SERT expressed in HEK cells after 90 mins; assay type: cell-based, HEK293; summary of the method: as §2
[6] = biological target: T1, Sodium-dependent serotonin transporter; test: Inhibition of human SERT in HEK cells assessed as [3H]serotonin reuptake; assay type: functional, cell-based, HEK293
Summary of the method: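 Human SERT stably expressed in HEK293 cells; the compound's block of radiolabelled serotonin reuptake was measured in these cells.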

[7] = biological target: T2, Sodium-dependent noradrenaline transporter (Homo sapiens, UniProt P23975); test: Displacement of [125I]RTI-55 from human NET expressed in HEK cells after 90 mins; assay type: cell-based, HEK293
[8] = biological target: T2, Sodium-dependent noradrenaline transporter; test: Inhibition of human NET in HEK cells assessed as [3H]norepinephrine reuptake; assay type: functional, cell-based, HEK293

Chain of Norepinephrine transporter (Q9WTR4 whole entry): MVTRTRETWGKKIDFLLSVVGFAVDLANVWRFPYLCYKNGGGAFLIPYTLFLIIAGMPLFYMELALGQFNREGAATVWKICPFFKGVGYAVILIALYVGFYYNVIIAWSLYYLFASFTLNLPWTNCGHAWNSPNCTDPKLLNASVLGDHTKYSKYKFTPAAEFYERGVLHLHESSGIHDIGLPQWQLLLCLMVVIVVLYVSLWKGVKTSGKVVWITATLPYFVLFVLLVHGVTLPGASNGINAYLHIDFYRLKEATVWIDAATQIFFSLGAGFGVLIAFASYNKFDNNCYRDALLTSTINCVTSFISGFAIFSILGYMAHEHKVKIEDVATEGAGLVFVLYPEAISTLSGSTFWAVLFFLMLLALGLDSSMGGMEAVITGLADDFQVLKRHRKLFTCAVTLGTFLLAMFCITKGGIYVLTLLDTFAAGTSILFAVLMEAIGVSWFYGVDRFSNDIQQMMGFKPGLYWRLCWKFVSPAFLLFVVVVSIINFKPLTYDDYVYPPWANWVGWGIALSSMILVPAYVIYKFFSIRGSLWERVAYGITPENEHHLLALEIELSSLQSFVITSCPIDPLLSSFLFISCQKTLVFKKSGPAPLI
Chain of Sodium-dependent dopamine transporter (Rattus norvegicus, UniProt P23977) (P23977 whole entry): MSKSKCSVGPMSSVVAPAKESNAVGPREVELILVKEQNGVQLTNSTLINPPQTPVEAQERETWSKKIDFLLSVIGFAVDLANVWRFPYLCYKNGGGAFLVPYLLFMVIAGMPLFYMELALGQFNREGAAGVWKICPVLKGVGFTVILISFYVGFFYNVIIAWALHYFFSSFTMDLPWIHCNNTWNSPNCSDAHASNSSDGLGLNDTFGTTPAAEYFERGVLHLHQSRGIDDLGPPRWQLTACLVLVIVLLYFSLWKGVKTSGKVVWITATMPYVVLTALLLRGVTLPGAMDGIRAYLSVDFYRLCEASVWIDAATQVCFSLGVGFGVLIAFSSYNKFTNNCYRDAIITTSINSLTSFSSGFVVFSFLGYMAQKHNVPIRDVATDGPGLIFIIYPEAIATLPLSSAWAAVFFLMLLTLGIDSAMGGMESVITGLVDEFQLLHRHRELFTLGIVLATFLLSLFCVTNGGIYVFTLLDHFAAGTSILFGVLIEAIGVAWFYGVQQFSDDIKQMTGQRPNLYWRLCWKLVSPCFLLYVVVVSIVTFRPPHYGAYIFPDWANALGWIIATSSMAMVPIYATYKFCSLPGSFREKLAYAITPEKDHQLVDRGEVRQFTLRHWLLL
T2 sequence (P23975 whole entry): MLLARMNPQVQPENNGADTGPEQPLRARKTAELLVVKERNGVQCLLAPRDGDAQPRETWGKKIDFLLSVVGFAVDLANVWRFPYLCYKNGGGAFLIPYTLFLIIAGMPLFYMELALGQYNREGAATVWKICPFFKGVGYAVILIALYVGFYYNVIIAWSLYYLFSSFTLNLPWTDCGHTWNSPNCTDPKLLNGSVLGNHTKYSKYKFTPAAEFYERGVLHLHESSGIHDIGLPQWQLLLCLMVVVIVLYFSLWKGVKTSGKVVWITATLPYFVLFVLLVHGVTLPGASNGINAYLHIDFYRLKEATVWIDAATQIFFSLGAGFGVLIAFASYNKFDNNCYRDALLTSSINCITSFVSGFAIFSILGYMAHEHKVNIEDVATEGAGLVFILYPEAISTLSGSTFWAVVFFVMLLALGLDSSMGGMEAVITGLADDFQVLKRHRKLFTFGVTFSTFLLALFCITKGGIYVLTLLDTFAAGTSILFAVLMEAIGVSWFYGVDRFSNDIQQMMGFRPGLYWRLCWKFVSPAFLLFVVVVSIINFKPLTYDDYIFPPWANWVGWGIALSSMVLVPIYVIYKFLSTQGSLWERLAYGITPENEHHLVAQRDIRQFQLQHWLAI
Chain of Sodium-dependent dopamine transporter (Homo sapiens, UniProt Q01959) (Q01959 whole entry): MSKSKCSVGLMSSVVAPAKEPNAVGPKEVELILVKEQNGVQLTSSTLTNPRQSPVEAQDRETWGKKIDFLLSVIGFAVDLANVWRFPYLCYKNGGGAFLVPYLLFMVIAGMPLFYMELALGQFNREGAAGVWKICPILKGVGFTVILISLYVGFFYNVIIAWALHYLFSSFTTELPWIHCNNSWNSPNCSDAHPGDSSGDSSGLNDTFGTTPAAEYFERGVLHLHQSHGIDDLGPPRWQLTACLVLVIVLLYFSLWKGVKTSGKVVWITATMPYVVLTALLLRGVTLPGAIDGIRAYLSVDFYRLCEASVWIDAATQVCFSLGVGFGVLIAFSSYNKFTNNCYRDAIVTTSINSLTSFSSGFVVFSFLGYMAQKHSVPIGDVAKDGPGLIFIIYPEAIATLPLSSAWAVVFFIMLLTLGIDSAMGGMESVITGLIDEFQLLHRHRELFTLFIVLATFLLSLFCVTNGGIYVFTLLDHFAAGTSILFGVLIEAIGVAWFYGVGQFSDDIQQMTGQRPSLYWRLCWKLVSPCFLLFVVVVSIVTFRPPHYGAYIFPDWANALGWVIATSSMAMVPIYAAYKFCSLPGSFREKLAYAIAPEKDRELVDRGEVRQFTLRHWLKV
T1 sequence (P31645 whole entry): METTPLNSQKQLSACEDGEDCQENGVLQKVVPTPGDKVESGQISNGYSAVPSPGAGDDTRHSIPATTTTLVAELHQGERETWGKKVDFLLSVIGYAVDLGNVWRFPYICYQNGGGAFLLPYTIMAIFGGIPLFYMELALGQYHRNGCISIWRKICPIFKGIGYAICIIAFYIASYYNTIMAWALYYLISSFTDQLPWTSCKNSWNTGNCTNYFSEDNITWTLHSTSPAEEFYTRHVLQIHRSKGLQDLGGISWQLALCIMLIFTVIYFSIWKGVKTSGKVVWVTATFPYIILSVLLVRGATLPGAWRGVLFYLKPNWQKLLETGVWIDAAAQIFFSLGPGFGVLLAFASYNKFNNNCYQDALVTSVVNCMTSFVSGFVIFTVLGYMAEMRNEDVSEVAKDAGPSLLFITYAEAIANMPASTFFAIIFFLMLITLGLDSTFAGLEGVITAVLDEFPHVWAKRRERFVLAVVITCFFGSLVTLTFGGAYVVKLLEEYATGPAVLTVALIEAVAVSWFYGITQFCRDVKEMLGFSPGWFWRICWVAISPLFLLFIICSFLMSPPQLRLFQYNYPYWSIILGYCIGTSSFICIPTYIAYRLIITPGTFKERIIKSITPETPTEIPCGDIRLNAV
Chain of Sodium-dependent serotonin transporter (Rattus norvegicus, UniProt P31652) (P31652 whole entry): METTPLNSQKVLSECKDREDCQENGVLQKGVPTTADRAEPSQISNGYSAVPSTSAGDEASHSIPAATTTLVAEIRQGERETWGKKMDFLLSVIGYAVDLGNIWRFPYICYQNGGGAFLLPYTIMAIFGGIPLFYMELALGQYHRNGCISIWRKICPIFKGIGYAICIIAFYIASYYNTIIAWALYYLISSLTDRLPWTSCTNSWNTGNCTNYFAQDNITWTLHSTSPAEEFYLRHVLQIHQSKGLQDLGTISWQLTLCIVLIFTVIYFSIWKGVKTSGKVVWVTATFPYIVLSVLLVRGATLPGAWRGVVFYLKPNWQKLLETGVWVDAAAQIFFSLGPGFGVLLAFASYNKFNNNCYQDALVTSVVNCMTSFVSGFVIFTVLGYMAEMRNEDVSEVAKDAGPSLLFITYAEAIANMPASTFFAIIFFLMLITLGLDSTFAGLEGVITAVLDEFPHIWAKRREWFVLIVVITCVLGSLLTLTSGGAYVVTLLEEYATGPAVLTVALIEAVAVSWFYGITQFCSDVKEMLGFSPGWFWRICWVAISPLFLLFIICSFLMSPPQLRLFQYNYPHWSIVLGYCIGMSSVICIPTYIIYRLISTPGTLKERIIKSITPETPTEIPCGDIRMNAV

Q: Which results are given for COc1ccc(-c2cnc([C@H]3[C@@H](c4ccc(Cl)cc4)C[C@@H]4CC[C@H]3N4C)s2)cc1?
A: pIC50 [1]: 7.85; pKi [2]: 6.10; pKi [3]: < 5.70; pKi [4]: 8.07; pKi [5]: 5.28; pIC50 [6]: 5.17

Q: Which results are given for Cc1ccc([C@H]2C[C@@H]3CC[C@H]([C@H]2c2ncc(-c4ccc(Cl)c(Cl)c4)s2)N3C)cc1?
A: pIC50 [1]: 6.99; pKi [2]: 6.72; pKi [3]: < 5.70; pKi [4]: 6.98; pKi [5]: 5.53; pKi [7]: < 5.21; pIC50 [6]: 5.36; pIC50 [8]: 5.40

Q: Cc1ccc([C@H]2C[C@@H]3CC[C@H]([C@H]2c2ncc(-c4cccc([N+](=O)[O-])c4)s2)N3C)cc1 was tested. Which pIC50 [1] did it give?
A: 8.40

Q: And the pKi [2]?
A: 5.00

Q: And the pKi [3]?
A: < 5.70

Q: And the pKi [4]?
A: 7.85

Q: What about the pKi [5] of the same molecule?
A: 6.24

Q: And the pIC50 [6]?
A: 5.62

Q: What does the source list for CN1[C@H]2CC[C@@H]1[C@@H](c1ncc(-c3ccc(F)cc3)s1)[C@@H](c1ccc(Cl)cc1)C2?
A: pIC50 [1]: 8.22; pKi [2]: 6.43; pKi [3]: < 5.70; pKi [4]: 7.92; pKi [5]: 6.19; pIC50 [6]: 6.00

Q: How did the pIC50 [1] turn out when CN1[C@H]2CC[C@@H]1[C@@H](c1ncc(-c3cccc(Br)c3)s1)[C@@H](c1ccc(Cl)cc1)C2 was run?
A: 7.74

Q: What about the pKi [2] of the same molecule?
A: 6.55

Q: What about the pKi [3] of the same molecule?
A: < 5.70

Q: And the pKi [4]?
A: 7.41

Q: What about the pKi [5] of the same molecule?
A: 5.82

Q: And the pIC50 [6]?
A: 5.40

Q: Which results are given for CN1[C@H]2CC[C@@H]1[C@@H](c1ncc(-c3ccc(Br)cc3)s1)[C@@H](c1ccc(Cl)cc1)C2?
A: pKi [2]: 6.08; pKi [3]: < 5.70; pKi [5]: 5.24; pIC50 [6]: 5.09

Q: COc1ccc(-c2cnc([C@H]3[C@@H](c4ccc(Cl)cc4)C[C@@H]4CC[C@H]3N4C)s2)cc1OC was tested. Which pIC50 [1] did it give?
A: 7.19

Q: And the pKi [2]?
A: 5.82

Q: What about the pKi [3] of the same molecule?
A: < 5.70

Q: What about the pKi [4] of the same molecule?
A: 6.63

Q: And the pKi [5]?
A: 5.44

Q: What about the pIC50 [6] of the same molecule?
A: < 5.17

Q: What does the source list for Cc1ccc([C@H]2C[C@@H]3CC[C@H]([C@H]2c2ncc(-c4cccc(Br)c4)s2)N3C)cc1?
A: pIC50 [1]: 8.00; pKi [2]: 6.51; pKi [3]: < 5.70; pKi [4]: 7.92; pKi [5]: 6.06; pIC50 [6]: 5.41

Q: Cc1ccc([C@H]2C[C@@H]3CC[C@H]([C@H]2c2ncc(-c4ccc(Cl)cc4)s2)N3C)cc1 was tested. Which pIC50 [1] did it give?
A: 7.66

Q: What about the pKi [2] of the same molecule?
A: 5.95

Q: And the pKi [3]?
A: < 5.70

Q: And the pKi [4]?
A: 6.67

Q: What about the pKi [5] of the same molecule?
A: 5.88

Q: And the pIC50 [6]?
A: 6.42

Q: CN1[C@H]2CC[C@@H]1[C@@H](c1ncc(-c3ccc(Cl)c(Cl)c3)s1)[C@@H](c1ccc(Cl)cc1)C2 was tested. Which pIC50 [1] did it give?
A: 6.36

Q: And the pKi [2]?
A: 6.42

Q: And the pKi [3]?
A: < 5.70

Q: And the pKi [4]?
A: 7.18

Q: And the pKi [5]?
A: 5.57

Q: And the pIC50 [6]?
A: 5.28

Q: With COC(=O)[C@H]1[C@@H](c2ccccc2)C[C@@H]2CC[C@H]1N2C [TROPARIL] as the molecule, how does the pIC50 [1] read?
A: 7.64

Q: What about the pKi [3] of the same molecule?
A: 6.04

Q: What does the source list for CN1[C@H]2CC[C@@H]1[C@@H](c1ncc(-c3cccc([N+](=O)[O-])c3)s1)[C@@H](c1ccc(Cl)cc1)C2?
A: pIC50 [1]: 8.30; pKi [2]: 6.52; pKi [3]: < 5.70; pKi [4]: 8.11; pKi [5]: 6.13; pIC50 [6]: 5.79

Q: Cc1ccc([C@H]2C[C@@H]3CC[C@H]([C@H]2c2ncc(-c4ccc(F)cc4)s2)N3C)cc1 was tested. Which pIC50 [1] did it give?
A: 7.92

Q: What about the pKi [2] of the same molecule?
A: 5.65

Q: And the pKi [3]?
A: < 5.70

Q: What about the pKi [4] of the same molecule?
A: 7.21

Q: What about the pKi [5] of the same molecule?
A: 5.76

Q: And the pIC50 [6]?
A: 5.49

Q: COc1ccc(-c2cnc([C@H]3[C@@H](c4ccc(C)cc4)C[C@@H]4CC[C@H]3N4C)s2)cc1OC was tested. Which pIC50 [1] did it give?
A: 7.08

Q: What about the pKi [2] of the same molecule?
A: < 5.70

Q: What about the pKi [3] of the same molecule?
A: < 5.70

Q: What about the pKi [4] of the same molecule?
A: 6.28

Q: What about the pKi [5] of the same molecule?
A: 5.11

Q: What about the pIC50 [6] of the same molecule?
A: < 5.00

Q: With Cc1ccc([C@H]2C[C@@H]3CC[C@H]([C@H]2c2ncc(-c4ccc([N+](=O)[O-])cc4)s2)N3C)cc1 as the molecule, how does the pIC50 [1] read?
A: 7.39

Q: And the pKi [2]?
A: 5.77

Q: And the pKi [3]?
A: < 5.70

Q: What about the pKi [4] of the same molecule?
A: 6.85

Q: What about the pKi [5] of the same molecule?
A: 5.79

Q: What about the pIC50 [6] of the same molecule?
A: 5.50

Q: CN1[C@H]2CC[C@@H]1[C@@H](c1ncc(-c3ccc([N+](=O)[O-])cc3)s1)[C@@H](c1ccc(Cl)cc1)C2 was tested. Which pIC50 [1] did it give?
A: 7.70

Q: What about the pKi [2] of the same molecule?
A: 6.01

Q: What about the pKi [3] of the same molecule?
A: < 5.70

Q: What about the pKi [4] of the same molecule?
A: 8.21

Q: And the pKi [5]?
A: 5.74

Q: What about the pIC50 [6] of the same molecule?
A: 5.44

Q: COc1ccc(-c2cnc([C@H]3[C@@H](c4ccc(C)cc4)C[C@@H]4CC[C@H]3N4C)s2)cc1 was tested. Which pIC50 [1] did it give?
A: 7.82

Q: And the pKi [2]?
A: < 5.70

Q: What about the pKi [3] of the same molecule?
A: < 5.70

Q: And the pKi [4]?
A: 7.28

Q: And the pKi [5]?
A: 5.44

Q: What about the pKi [7] of the same molecule?
A: 5.44

Q: What about the pIC50 [6] of the same molecule?
A: 5.17

Q: What about the pIC50 [8] of the same molecule?
A: 5.74

Q: How did the pKi [4] turn out when Cc1ccc([C@H]2C[C@@H]3CC[C@H]([C@H]2c2ncc(-c4ccc(Br)cc4)s2)N3C)cc1 was run?
A: 6.89

Q: And the pKi [5]?
A: 5.73

Q: And the pIC50 [6]?
A: 5.74

Q: What does the source list for CN1[C@H]2CC[C@@H]1[C@@H](c1ncc(-c3ccccc3)s1)[C@@H](c1ccc(Cl)cc1)C2?
A: pIC50 [1]: 8.24; pKi [2]: < 5.70; pKi [3]: 5.07; pKi [4]: 7.74; pKi [5]: 5.57; pKi [7]: 5.74; pIC50 [6]: 5.57; pIC50 [8]: 6.12

Q: CN1[C@H]2CC[C@@H]1[C@@H](c1ncc(-c3ccc(Cl)cc3)s1)[C@@H](c1ccc(Cl)cc1)C2 was tested. Which pIC50 [1] did it give?
A: 7.70

Q: What about the pKi [2] of the same molecule?
A: 6.04

Q: What about the pKi [3] of the same molecule?
A: < 5.70

Q: And the pKi [4]?
A: 7.55

Q: And the pKi [5]?
A: 5.62

Q: And the pIC50 [6]?
A: 5.36
